Data set [1] in a line: Partition coefficient, logD of the compound at pH 7.4 by HPLC analysis. The note with it: octanol/water. Type of data set: physicochemical.
The nature of data set [2]: Kinetic solubility in pH 2.0 0.01M HCl buffer incubated for 30 mins by nephelometry. Type of data set: physicochemical. Particulars: read-out: Kinetic_solubility. Put shortly: (§1)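 DMSO stocks (10 mg/mL) diluted into pH 6.5 phosphate buffer or 0.01 M HCl (about pH 2.0) at 1% final DMSO. After 30 min, a solubility range was determined by nephelometry.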
A further data set has as its target Albumin (Homo sapiens, UniProt P02768). The data set is described as follows: Protein binding to human albumin by HPLC analysis. Type of data set: ADME. The note with it: isolated protein. A digest of the protocol: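 Binding estimated chromatographically using a gradient HPLC method derived from the Valko approach.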
Data set [3] is described as follows: Kinetic solubility in pH 6.5 phosphate buffer incubated for 30 mins by nephelometry. Type of data set: physicochemical. Particulars: read-out: Kinetic_solubility. Put shortly: as §1
In data set [4] the test system is Schistosoma mansoni. The experiment in a line: Antischistosomal activity against Schistosoma mansoni infected in mouse assessed as reduction in juvenile worm burden at 200 mg/kg, po administered as single dose relative to control. In kind it is functional. Further details: scale not given: the % may be the effect or the level left. A digest of the protocol: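 Female NMRI mice, 4 weeks old, infected subcutaneously with about 100 S. mansoni cercariae. Juvenile-stage treatment was a single oral dose on day 21 post-infection in 7% v/v Tween 80 / 3% v/v ethanol (10 mL/kg). Untreated infected mice (n = 8) served as controls. Necropsy by CO2 21 days post-treatment, with worms picked, sexed and counted.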

A further data set concerns U2OS. The data set is described as follows: Cytotoxicity in human U2OS assessed as reduction in cell viability up to 50 uM incubated for 24 hrs by Alamar blue sye based assay. A digest of the protocol:
(§2)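 Cells maintained in D10 medium were grown to confluence, then exposed to increasing compound concentrations (0–100 μM) for 24 h. Alamar blue (10 mM) was then added for 4 h, and viability was read as fluorescence.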
(In general: The colour change of resazurin is a common sign of viable cells or microbes.)

The nature of data set [5]: Intrinsic clearance in human liver microsomes in presence of NADPH-regenerating system incubated over 60 mins. Type of data set: ADME, Microsome. Particulars: read-out: CLH. Put shortly: (§3)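 Compounds incubated at 37 °C with liver microsomes at 0.4 mg/mL protein. Reaction started by adding an NADPH-regenerating system and quenched with acetonitrile containing diazepam internal standard at several time points over 60 min. No-NADPH controls were quenched at 2, 30 and 60 min.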

Data set [6] can be described thus: Cytotoxicity in human HC04 assessed as reduction in cell viability up to 50 uM incubated for 24 hrs by Alamar blue sye based assay. A digest of the protocol: as §2
The next data set deals with HFF. The data set is described as follows: Cytotoxicity in HFF assessed as reduction in cell viability up to 50 uM incubated for 24 hrs by Alamar blue sye based assay. The note with it: human. A digest of the protocol: as §2
Another data set deals with HEK-293T. The data set is described as follows: Cytotoxicity in human HEK293T assessed as reduction in cell viability up to 50 uM incubated for 24 hrs by Alamar blue sye based assay. A digest of the protocol:
as §2

Data set [7] in a line: Intrinsic clearance in mouse liver microsomes in presence of NADPH-regenerating system incubated over 60 mins. Type of data set: ADME, Microsome. The note with it: read-out: CLH. Put shortly: as §3
In general terms: Liver microsomes are vesicles of endoplasmic reticulum, rich in cytochrome P450 enzymes.

For data set [8], the system named is Schistosoma mansoni. The data set is described as follows: Antischistosomal activity against Schistosoma mansoni infected in NMRI mouse assessed as reduction in total adult worm burden at 400 mg/kg, po administered as single dose starting on day 49 post-infection and measured at 28 days post treatment relative to control. Type of data set: functional. Also noted: scale not given: the % may be the effect or the level left.

Data set [9] concerns Schistosoma mansoni. The data set is described as follows: Antischistosomal activity against Schistosoma mansoni. In kind it is functional, organism-based.
The subject of another data set is Schistosoma haematobium. The data set is described as follows: Antischistosomal activity against Schistosoma haematobium infected in mouse assessed as reduction in adult worm burden at 400 mg/kg, po administered as single dose relative to control. Further details: scale not given: the % may be the effect or the level left. Type of data set: functional.
The subject of data set [10] is Schistosoma japonicum. The experiment in a line: Antischistosomal activity against Schistosoma japonicum. Type of data set: functional, organism-based.
The test system of data set [11] is Schistosoma mansoni. The data set is described as follows: Antischistosomal activity against Schistosoma mansoni infected in mouse assessed as reduction in adult worm burden at 400 mg/kg, po administered as single dose relative to control. In kind it is functional. Further details: scale not given: the % may be the effect or the level left.
In data set [12] the test system is Schistosoma japonicum. The data set is described as follows: Antischistosomal activity against Schistosoma japonicum infected in mouse assessed as reduction in adult worm burden at 400 mg/kg, po administered as single dose relative to control. In kind it is functional. Further details: scale not given: the % may be the effect or the level left.

The structures appear in SMILES notation. Converted amounts (≈) assume the structure as drawn.

Chain of Albumin (P02768 whole entry): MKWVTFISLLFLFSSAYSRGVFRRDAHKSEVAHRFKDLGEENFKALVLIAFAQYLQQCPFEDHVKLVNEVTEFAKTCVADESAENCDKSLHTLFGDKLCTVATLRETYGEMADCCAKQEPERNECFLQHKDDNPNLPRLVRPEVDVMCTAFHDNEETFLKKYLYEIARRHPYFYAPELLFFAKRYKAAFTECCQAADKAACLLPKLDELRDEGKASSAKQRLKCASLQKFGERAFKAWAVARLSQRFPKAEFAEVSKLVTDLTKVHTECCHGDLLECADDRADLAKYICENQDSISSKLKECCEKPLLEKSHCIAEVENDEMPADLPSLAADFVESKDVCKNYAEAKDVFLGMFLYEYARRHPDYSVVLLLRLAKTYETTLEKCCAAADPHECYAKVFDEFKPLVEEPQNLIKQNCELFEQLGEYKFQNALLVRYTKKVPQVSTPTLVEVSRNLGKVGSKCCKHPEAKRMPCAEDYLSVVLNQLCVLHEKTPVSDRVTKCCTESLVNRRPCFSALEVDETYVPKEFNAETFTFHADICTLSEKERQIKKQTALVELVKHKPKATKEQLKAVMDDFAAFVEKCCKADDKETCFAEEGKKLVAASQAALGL

As a reminder, the logD is the decadic logarithm of the distribution of all forms, ionised or not, between an organic phase and buffer at a given pH. As for `O=C(O)c1ccc([C@H]2CC[C@]3(CC2)OOC2(O3)C3CC4CC(C3)CC2C4)cc1` (stereo not given in full), in [1], the pH-dependent lipophilicity (logD) was found to be 3. Also, the figures for the solubility kinetic at 0.5 h in data set [2] and in data set [3] were below 1.6 µg/mL and below 3.1 µg/mL, respectively. At Albumin, the PPB was found to be 98.8%. For the same compound, in the data set on Schistosoma mansoni [4], the Activity turned out to be 100%.

As to `O=C(O)COc1ccc([C@H]2CC[C@]3(CC2)OOC2(O3)C3CC4CC(C3)CC2C4)cc1Cl` (stereo not given in full), the Activity result with U2OS is recorded as “Non-Toxic”; in data set [6], “Non-Toxic”; in the data set with HFF, “Non-Toxic”; in the data set on HEK-293T it was “Non-Toxic”; in the data set on Schistosoma mansoni [8], 84%. In addition, the figures for the microsomal CLint in data set [5] and in [7] were below 7 µL/min/mg and 8 µL/min/mg, respectively. In [1], this compound displayed a logD of 3.2. Besides, the solubility kinetic at 0.5 h in [2] was 3.1 to 6.3 µg/mL (≈ 6.91 to 14 µM); in [3], below 3.1 µg/mL. The PPB on Albumin is given as above 99.5%.

A word on the IC50: it is the concentration that inhibits the measured activity by half. Turning to `O=C(O)COc1ccc([C@H]2CC[C@]3(CC2)OOC2(O3)C3CC4CC(C3)CC2C4)cc1` (stereo not given in full), the concentration for half-maximal inhibition (IC50) in the data set on Schistosoma mansoni [9] was 44 µM; in the data set on Schistosoma japonicum [10], 39 µM. Also, the Activity amounted to 86% in the data set on Schistosoma haematobium, 80% in the data set with Schistosoma mansoni [11], 69% in the data set with Schistosoma japonicum [12] and 84% in the data set with Schistosoma mansoni [4]. Moreover, the logD in data set [1] worked out at 2.9. Also, the solubility kinetic at 0.5 h in data set [2] is 6.3 to 12.5 µg/mL (≈ 15.2 to 30.2 µM); in data set [3] it was below 1.6 µg/mL.

Values taken from ChEMBL document CHEMBL4376900, “Structure-Activity Relationship of Antischistosomal Ozonide Carboxylic Acids” (J Med Chem, 2020).
